Assay results as given in ChEMBL document CHEMBL2311322, “On scaffold hopping: challenges in the discovery of sulfated small molecules as mimetics of glycosaminoglycans” (Bioorg Med Chem Lett, 2013).
Calls of active or inactive are those of the source. The rule behind the calls is not given here.

Key:
Human alphaherpesvirus 1 = test: Binding affinity to Herpes simplex virus 1 recombinant Lys25-His332-truncated His6-tagged glycoprotein D expressed in Escherichia coli measured after 3 hrs by affinity co-electrophoretic analysis
[1] = target: Coagulation factor X (Homo sapiens) (UniProt P00742); test: Inhibition of human coagulation factor 10a using spectrozyme F10a as substrate at 365 uM after 10 mins by spectrophotometric analysis
Summary of the method: (§1)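 Chromogenic substrate hydrolysis screen against each coagulation protease (VIIa, IXa, Xa, XIa, XIIa), each with its appropriate substrate. Inhibitor was tested at a single concentration of 365 μM. Fractional residual activity was taken as the ratio of initial hydrolysis rates with and without inhibitor, read spectrophotometrically.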

Prothrombin = Prothrombin (Homo sapiens, UniProt P00734); test: Inhibition of human alpha thrombin using spectrozyme TH as substrate
Summary of the method: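 Chromogenic assay: initial rate of Spectrozyme TH hydrolysis read spectrophotometrically at pH 7.4 and 25 °C across a range of inhibitor concentrations. Fractional loss of initial rate plotted against log concentration and fitted to a logistic dose–response equation to give IC50.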

[2] = target: T1, Coagulation factor VII (Homo sapiens) (UniProt P08709); test: Inhibition of human coagulation factor 7a using spectrozyme 7a as substrate at 365 uM after 10 mins by spectrophotometric analysis; summary of the method: as §1
T1 sequence (whole entry): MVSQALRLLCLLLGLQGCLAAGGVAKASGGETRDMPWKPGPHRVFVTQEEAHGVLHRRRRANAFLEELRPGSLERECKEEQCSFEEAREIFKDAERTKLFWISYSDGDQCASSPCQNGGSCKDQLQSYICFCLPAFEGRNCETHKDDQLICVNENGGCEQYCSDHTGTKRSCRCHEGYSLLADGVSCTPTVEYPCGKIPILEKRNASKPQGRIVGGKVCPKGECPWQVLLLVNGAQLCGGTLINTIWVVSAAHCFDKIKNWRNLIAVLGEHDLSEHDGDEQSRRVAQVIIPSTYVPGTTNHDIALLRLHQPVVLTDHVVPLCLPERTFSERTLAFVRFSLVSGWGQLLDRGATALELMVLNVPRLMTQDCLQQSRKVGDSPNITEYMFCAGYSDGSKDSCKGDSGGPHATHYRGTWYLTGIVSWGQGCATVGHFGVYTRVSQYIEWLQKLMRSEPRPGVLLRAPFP

[3] = target: T2, Coagulation factor XII (Homo sapiens) (UniProt P00748); test: Inhibition of human coagulation factor 12a using spectrozyme F12a as substrate at 365 uM after 10 mins by spectrophotometric analysis; summary of the method: as §1
T2 sequence (whole entry): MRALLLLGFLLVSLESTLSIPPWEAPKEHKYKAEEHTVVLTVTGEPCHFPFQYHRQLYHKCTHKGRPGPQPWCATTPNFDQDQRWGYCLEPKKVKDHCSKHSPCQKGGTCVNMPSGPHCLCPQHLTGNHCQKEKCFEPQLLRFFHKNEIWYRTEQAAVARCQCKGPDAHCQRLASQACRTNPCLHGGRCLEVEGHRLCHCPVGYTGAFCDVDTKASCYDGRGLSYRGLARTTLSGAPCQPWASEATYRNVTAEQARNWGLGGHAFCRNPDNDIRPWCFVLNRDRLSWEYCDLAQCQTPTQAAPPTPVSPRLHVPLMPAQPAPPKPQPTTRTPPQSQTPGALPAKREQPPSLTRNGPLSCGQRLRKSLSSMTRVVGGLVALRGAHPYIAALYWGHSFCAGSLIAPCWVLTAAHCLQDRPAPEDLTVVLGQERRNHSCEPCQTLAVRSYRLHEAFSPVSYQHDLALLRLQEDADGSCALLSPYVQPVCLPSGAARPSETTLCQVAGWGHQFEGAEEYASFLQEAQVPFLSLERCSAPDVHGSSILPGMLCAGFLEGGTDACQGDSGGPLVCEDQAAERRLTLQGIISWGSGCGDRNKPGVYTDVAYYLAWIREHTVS

Plasma = test: Anticoagulant activity in human plasma assessed as inhibition of Cacl2-induced coagulation after 4 mins by fibrometric analysis; format: functional
Summary of the method: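 Human plasma clotting times were read on a fibrometer in both prothrombin time (PT) and activated partial thromboplastin time (APTT) formats, across a range of inhibitor concentrations. Trend lines of clotting time versus concentration gave the concentration needed to double clotting time (2×PT, 2×APTT).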

[4] = target: Coagulation factor XI (Homo sapiens) (UniProt P03951); test: Inhibition of human coagulation factor 11a at 365 uM after 10 mins by spectrophotometric analysis; summary of the method: as §1
[5] = target: Coagulation factor IX (Homo sapiens) (UniProt P00740); test: Inhibition of human coagulation factor 9a using spectrozyme F9a as substrate at 365 uM after 10 mins by spectrophotometric analysis; summary of the method: as §1
Chain of Coagulation factor IX (Homo sapiens) (P00740 47-191 limits assumed): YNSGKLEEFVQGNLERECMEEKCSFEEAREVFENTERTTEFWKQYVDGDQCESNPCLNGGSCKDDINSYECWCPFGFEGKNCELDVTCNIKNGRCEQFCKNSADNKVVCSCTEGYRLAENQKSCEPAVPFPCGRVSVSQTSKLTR
Chain of Coagulation factor IX (Homo sapiens) (P00740 227-461 limits assumed): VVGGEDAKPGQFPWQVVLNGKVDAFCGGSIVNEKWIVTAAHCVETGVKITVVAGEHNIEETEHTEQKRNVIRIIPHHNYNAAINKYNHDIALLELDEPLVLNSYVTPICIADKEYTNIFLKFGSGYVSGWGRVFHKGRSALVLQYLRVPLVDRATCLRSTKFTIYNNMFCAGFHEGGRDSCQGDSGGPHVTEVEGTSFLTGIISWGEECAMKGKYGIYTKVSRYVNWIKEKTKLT

Chain of Coagulation factor X (Homo sapiens) (P00742 41-179 limits assumed): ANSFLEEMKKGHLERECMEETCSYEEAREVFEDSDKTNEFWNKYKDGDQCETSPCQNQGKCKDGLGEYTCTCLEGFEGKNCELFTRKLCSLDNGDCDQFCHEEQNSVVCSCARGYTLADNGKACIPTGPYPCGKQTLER
Chain of Coagulation factor X (Homo sapiens) (P00742 235-488 limits assumed): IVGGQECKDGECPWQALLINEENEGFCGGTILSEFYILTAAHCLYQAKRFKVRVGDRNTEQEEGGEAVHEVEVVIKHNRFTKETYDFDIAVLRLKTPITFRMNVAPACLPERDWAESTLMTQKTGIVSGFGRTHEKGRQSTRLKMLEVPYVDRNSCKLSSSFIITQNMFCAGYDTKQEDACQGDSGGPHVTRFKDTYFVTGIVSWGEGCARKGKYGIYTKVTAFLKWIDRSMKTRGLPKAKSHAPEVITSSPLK
Chain of Coagulation factor XI (Homo sapiens) (P03951 19-387 limits assumed): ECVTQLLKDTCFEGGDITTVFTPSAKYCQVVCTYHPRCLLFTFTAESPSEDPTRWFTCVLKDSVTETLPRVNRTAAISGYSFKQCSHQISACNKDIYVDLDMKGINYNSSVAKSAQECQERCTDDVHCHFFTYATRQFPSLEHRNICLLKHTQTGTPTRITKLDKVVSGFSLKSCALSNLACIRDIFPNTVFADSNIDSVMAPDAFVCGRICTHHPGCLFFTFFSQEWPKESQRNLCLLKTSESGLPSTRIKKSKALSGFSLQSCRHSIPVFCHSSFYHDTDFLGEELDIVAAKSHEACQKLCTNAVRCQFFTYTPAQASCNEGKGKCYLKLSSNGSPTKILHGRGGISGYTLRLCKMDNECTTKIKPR
Chain of Coagulation factor XI (Homo sapiens) (P03951 388-625 limits assumed): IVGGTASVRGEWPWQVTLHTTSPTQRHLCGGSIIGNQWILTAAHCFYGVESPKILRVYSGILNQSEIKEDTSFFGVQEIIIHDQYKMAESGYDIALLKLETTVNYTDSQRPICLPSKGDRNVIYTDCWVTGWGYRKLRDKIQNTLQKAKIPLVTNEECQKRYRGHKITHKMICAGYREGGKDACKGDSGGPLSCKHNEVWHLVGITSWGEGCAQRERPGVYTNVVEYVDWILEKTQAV

SMILES | Activity (Human alphaherpesvirus 1) [µM] | inhibition [1] [%] | IC50 (Prothrombin) [µM] | inhibition [2] [%] | inhibition [3] [%] | 2PT (Plasma) [µM] | 2aPTT (Plasma) [µM] | inhibition [4] | inhibition [5] [%]
O=C(O)C1=C[C@H](O)[C@@H](OS(=O)(=O)O)[C@@H](O[C@H]2[C@H](O)[C@@H](NS(=O)(=O)O)[C@@H](O[C@H]3[C@H](O)[C@@H](OS(=O)(=O)O)[C@@H](O[C@H]4[C@H](O)[C@@H](NS(=O)(=O)O)[C@@H](O[C@H]5[C@H](O)[C@@H](OS(=O)(=O)O)[C@@H](O[C@H]6[C@H](OS(=O)(=O)O)[C@@H](NS(=O)(=O)O)[C@@H](O[C@H]7[C@H](O)[C@@H](OS(=O)(=O)O)[C@@H](O[C@H]8[C@H](O)[C@@H](NS(=O)(=O)O)[C@@H](O)O[C@@H]8COS(=O)(=O)O)O[C@H]7C(=O)O)O[C@@H]6COS(=O)(=O)O)O[C@H]5C(=O)O)O[C@@H]4COS(=O)(=O)O)O[C@H]3C(=O)O)O[C@@H]2COS(=O)(=O)O)O1 | 19 | – | – | – | – | – | – | – | –
N#Cc1c(SCC(=O)c2cccc(OS(=O)(=O)O)c2OS(=O)(=O)O)nc([N+](=O)[O-])c(C#N)c1-c1ccc(OCc2ccccc2)cc1 | – | > 20 | 65.9 | > 20 | > 20 | 606 | 550 | Active | > 20
O=C(Nc1ccc(OS(=O)(=O)O)cc1)c1cccc(N2C(=O)c3ccc(C(=O)Nc4ccc(OS(=O)(=O)O)cc4)cc3C2=O)c1 | – | > 20 | 286 | > 20 | > 20 | – | – | inactive | > 20
